We go through 3 compounds from ChEMBL document CHEMBL1156152, “Targeted delivery of paclitaxel to tumor cells: synthesis and in vitro evaluation” (J Med Chem, 2010).

Series [1] relates to HUVEC. The series is described as follows: Cytotoxicity against TPA-treated HUVEC assessed as decrease in cell viability after 72 hrs by neutral red dye assay. Format: cell-based. The following applies: human. Put shortly: (§1)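 HUVECs cultured overnight with or without TPA (100 nM phorbol ester) to induce tissue factor, then plated 20,000 cells/well, adhered 24 h, and exposed to graded drug concentrations for 72 h in triplicate. Viability read by neutral red uptake (50 μg/ml, 30 min, 37 °C), PBS washes, dye extracted in 0.5 N HCl/35% ethanol, absorbance at 570 nm.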

The test system of series [2] is KB-V1. The series is described as follows: Cytotoxicity against paclitaxel-resistant human KBV1 cells assessed as decrease in cell viability after 72 hrs by neutral red dye assay. Format: functional, cell-based. Summed up: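 KB-V1 cells grown in D-MEM/F12 with 10% FBS, penicillin/streptomycin, 2 mM L-glutamine and vinblastine (1 μg/ml), 37 °C, 5% CO2. Plated at 20,000 cells/well, adhered 24 h, treated with graded concentrations in triplicate for 72 h; neutral red (50 μg/ml, 30 min) uptake, dye extracted in acidic ethanol, read at 570 nm.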

A short description of series [3]: (§2) Cytotoxicity against paclitaxel-sensitive human KB3-1 cells assessed as decrease in cell viability after 72 hrs by neutral red dye assay. The format is functional, cell-based. The following applies: KB 3-1, 72 h. Put shortly: (§3)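 KB-3-1 head and neck cancer cells kept in D-MEM/F12 with 10% FBS, penicillin/streptomycin, 2 mM L-glutamine, 37 °C, 5% CO2. Seeded 20,000 cells/well, adhered 24 h, then given varying concentrations in triplicate for 72 h. Viable cells took up neutral red (50 μg/ml, 30 min); dye dissolved in 0.5 N HCl with 35% ethanol, absorbance 570 nm.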

Series [4] concerns HUVEC. The series can be described thus: Cytotoxicity against HUVEC assessed as decrease in cell viability after 72 hrs by neutral red dye assay. The following applies: human. Format: cell-based. Put shortly: as §1
Series [5] deals with KB 3-1. The series is described as §2. The format is functional, cell-based. Summed up:
as §3

Calls of active or inactive are those of the source. The calls are words filed in the database; no cut-off is given here.

For `CC(=O)O[C@H]1C(=O)[C@@]2(C)[C@H]([C@H](OC(=O)c3ccccc3)[C@]3(O)C[C@H](OC(=O)[C@H](O)[C@@H](NC(=O)c4ccccc4)c4ccccc4)C(C)=C1C3(C)C)[C@]1(OC(C)=O)CO[C@@H]1C[C@@H]2O` [PACLITAXEL], the outcome in series [1] and in series [4] was Active. For the same compound, the result in series [2] was inactive. Besides, in series [3], the IC50 was 1.2 nM.
In the case of `CC(=O)O[C@H]1C(=O)[C@]2(C)[C@@H](OC(=O)CCC(=O)N[C@@H](Cc3ccccc3)C(=O)N[C@@H](Cc3ccccc3)C(=O)N[C@@H](CCCNC(=N)N)C(=O)CCl)C[C@H]3OC[C@@]3(OC(C)=O)[C@H]2[C@H](OC(=O)c2ccccc2)[C@]2(O)C[C@H](OC(=O)[C@H](O)[C@@H](NC(=O)c3ccccc3)c3ccccc3)C(C)=C1C2(C)C`, the result in series [2] was inactive. The Activity entry in series [5] was “Dose-dependent effect”. The IC50 in series [3] was determined as 130 nM.
Take `CC(=O)O[C@H]1C(=O)[C@@]2(C)[C@H]([C@H](OC(=O)c3ccccc3)[C@]3(O)C[C@H](OC(=O)[C@H](OC(=O)CCC(=O)N[C@@H](Cc4ccccc4)C(=O)N[C@@H](Cc4ccccc4)C(=O)N[C@@H](CCCNC(=N)N)C(=O)CCl)[C@@H](NC(=O)c4ccccc4)c4ccccc4)C(C)=C1C3(C)C)[C@]1(OC(C)=O)CO[C@@H]1C[C@@H]2O`: the figures for the Activity entry in series [1] and in series [5] were “Not Active” and “Dose-dependent effect”, respectively. Further, the result in series [2] was inactive. Besides, the IC50 in series [3] turned out to be 12 nM.
